# Measured values taken from PMC8114561 (Small (Weinheim an der Bergstrasse, Germany), 2019).
# Values joined by “and” are separate entries in the source; they are usually repeats but may differ in a detail not shown here. Identical values can stand only once.
# What was measured:
# MIA PaCa-2 tumors = assay: Tumor regression, MIA PaCa-2 pancreatic xenograft; type: in vivo, nude BALB/c mice; conditions: 20 mg Dox equiv. kg^−1 BW
# C26 tumors = assay: Tumor regression, syngeneic C26 colon carcinoma; type: in vivo, BALB/c mice; conditions: single i.v. dose
# STS = conditions: ref NCT01514188; cited from earlier work
# [1] = tested on: advanced soft tissue sarcomas; conditions: cited from earlier work
# [2] = Intravenous pharmacokinetics in healthy BALB/c mice
# [3] = cited from earlier work
# MIA PaCa-2 cells = assay: In vitro cytotoxicity; type: cell-based, human; conditions: 72 h incubation, MTS, Dox equiv. concentration, n = 3 (Figure 2F)
# How it was run: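 MIA PaCa-2 cells grown in DMEM with 10% FBS and 2.5% horse serum, seeded at 5000 cells/well and left overnight. Exposed for 72 h, in triplicate, to 3-fold serial dilutions in medium, with cell-free wells for background correction. MTS added for 3 h at 37 °C, then A490 read. Viability relative to buffer-treated cells; IC50 as Dox equiv. by logistic nonlinear regression.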
# [4] = mouse, iv
# [5] = tested on: C26 murine colon carcinoma cells; assay: In vitro cytotoxicity; type: cell-based
compound,measurement,setting,value
"COc1cccc2c1C(=O)c1c(O)c3c(c(O)c1C2=O)C[C@@](O)(/C(CO)=N/NC(=O)CCCCCN1C(=O)C=CC1=O)C[C@@H]3O[C@H]1C[C@H](N)[C@H](O)[C@H](C)O1 [AlDox, Aldoxorubicin]",Tumor recurrence in tumor-eradicated mice by day 50,MIA PaCa-2 tumors,tumors recurred in all of the tumor-eradicated mice
same,Mice with complete tumor disappearance by day 15,MIA PaCa-2 tumors; single i.v. dose,50%
same,Mice that did not survive over the 100-day course of study,C26 tumors; 20 mg Dox equiv. kg^−1 BW,89%
same,Tumor response at 20 mg Dox equiv. kg^−1 BW,"C26 tumors; without recurrence of the primary tumor in any mice, 100 days",complete eradication of C26 tumors
same,Cardiotoxicity in the AlDox arm,STS,no evidence of cardiotoxicity
same,"Overall survival, AlDox versus free Dox arms",STS,not considerably different
same,PFS in the AlDox arm,STS,superior PFS
same,Cardiotoxicity,[1],minimal cardiotoxicity
same,Progression-free survival compared to the standard of care regimen,[1],superior progression-free survival
same,"Plasma concentration 15 min after i.v. injection, fold lower than ABD–Dox","[2]; i.v. 5 mg Dox equiv. per kg BW, 15 min",approximately 2 fold
same,Area under curve,"[2]; i.v. 5 mg Dox equiv. per kg BW, plasma, two-compartment model, mean ± SD",801.2 ± 23.7 × 10^−6 M h
same,Concentration at which an acidic pH is required for solubility,[3]; aqueous solutions,≥ 0.5 mg Dox equiv. mL^−1
same,Solubility at physiological pH,[3]; requires an acidic pH for solubility in aqueous solutions,poor solubility
"COc1cccc2c1C(=O)c1c(O)c3c(c(O)c1C2=O)C[C@@](O)(C(=O)CO)C[C@@H]3O[C@H]1C[C@H](N)[C@H](O)[C@H](C)O1 [free Dox, doxorubicin]","Concentration in blood 15 min after i.v. injection, of the initial concentration","[2]; i.v. 5 mg per kg BW, 15 min",less than 2%
same,IC50,MIA PaCa-2 cells,40 nM
same,In vivo elimination half-life,[4],on the order of minutes
same,IC50,"[5]; 72 h, in the absence of MSA and ABD, n = 3 (Figure 2H)",230 nM
same,IC50,"[5]; 72 h, in the presence of ABD (0.5 × 10^−3 M in medium), n = 3 (Figure 2H)",160 nM
same,IC50,"[5]; 72 h, in the presence of MSA (equimolar), n = 3 (Figure 2H)",220 nM
same,IC50,"[5]; 72 h incubation, MTS, Dox equiv. concentration, n = 3 (Figure 2F)",510 nM and 500 nM
same,Change of cytotoxicity in the presence of either MSA or ABD,"[5]; C26 cells, 72 h",No difference was observed
